Test [1] deals with T1, Hormone-sensitive lipase (Homo sapiens, UniProt Q05469).
T1 sequence (Q05469 whole entry): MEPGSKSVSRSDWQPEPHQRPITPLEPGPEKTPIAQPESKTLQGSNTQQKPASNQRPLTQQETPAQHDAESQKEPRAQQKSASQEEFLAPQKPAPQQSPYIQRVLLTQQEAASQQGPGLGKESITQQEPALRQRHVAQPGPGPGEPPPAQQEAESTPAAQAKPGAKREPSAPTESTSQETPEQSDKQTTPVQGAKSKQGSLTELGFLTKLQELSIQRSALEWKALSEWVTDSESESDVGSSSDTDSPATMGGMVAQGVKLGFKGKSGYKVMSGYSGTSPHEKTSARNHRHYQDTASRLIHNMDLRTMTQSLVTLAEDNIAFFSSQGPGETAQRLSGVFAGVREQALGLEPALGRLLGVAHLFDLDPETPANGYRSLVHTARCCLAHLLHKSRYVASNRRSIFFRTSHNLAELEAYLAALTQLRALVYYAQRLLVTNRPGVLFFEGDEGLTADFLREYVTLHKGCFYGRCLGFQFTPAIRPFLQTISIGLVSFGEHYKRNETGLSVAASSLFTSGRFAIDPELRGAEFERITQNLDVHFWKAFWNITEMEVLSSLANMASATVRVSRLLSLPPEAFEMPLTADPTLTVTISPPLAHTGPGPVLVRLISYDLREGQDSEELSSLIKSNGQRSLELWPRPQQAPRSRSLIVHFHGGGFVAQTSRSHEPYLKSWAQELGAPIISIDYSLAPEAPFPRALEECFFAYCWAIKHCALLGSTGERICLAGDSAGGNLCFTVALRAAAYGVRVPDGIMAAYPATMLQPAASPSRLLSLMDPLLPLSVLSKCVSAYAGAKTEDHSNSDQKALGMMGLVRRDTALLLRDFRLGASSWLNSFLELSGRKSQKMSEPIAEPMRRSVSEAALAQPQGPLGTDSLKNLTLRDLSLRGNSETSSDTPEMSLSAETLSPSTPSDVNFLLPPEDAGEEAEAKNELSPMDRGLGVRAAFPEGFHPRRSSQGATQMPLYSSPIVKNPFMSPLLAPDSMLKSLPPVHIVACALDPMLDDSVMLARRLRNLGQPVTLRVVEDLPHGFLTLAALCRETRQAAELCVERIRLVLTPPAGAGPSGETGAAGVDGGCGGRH
The experiment in a line: Inhibitory activity against Human Hormone-sensitive lipase (HSL) expressed in the baculovirus was determined by HSL [14 C] cholesteryl oleate assay. A digest of the protocol: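 Recombinant human HSL from Sf9/baculovirus expression, Ni-NTA purified. Substrate was a [14C]cholesteryl oleate emulsion. IC50 derived from 8-point concentration curves run in triplicate.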

The target in test [2] is T1, Hormone-sensitive lipase. The test can be described thus: Inhibitory activity against human hormone-sensitive lipase (HSL) expressed in the baculovirus was determined by p-nitrophenyl butyrate (PNPB) assay. A digest of the protocol:
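Recombinant human HSL (His-tagged, Sf9/baculovirus, Ni-NTA purified), 10 ng per reaction in 20 mM KPO4 pH 7.4, 1 mM EDTA, 0.1% Triton X-100, 5 mM p-nitrophenyl butyrate, 5% DMSO. Incubated 1 h at 27 °C, absorbance read at 400 nm. Full 8-point IC50 curves run in triplicate.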

1 molecule from ChEMBL document CHEMBL1136733, “Pyrrolopyrazinedione-based inhibitors of human hormone-sensitive lipase” (J Med Chem, 2003) can be followed below.

By IC50 is commonly meant the concentration that inhibits the measured activity by half. A higher IC50 goes with weaker potency in that assay.

Structures are written as SMILES.

As to `COC(=O)C1CC2(COCc3ccccc3)C(=O)N(CCCCc3ccccc3)CC(=O)N2C1c1ccco1` (configuration not stated), the values for the IC50 in test [1] and in test [2] were 260 nM and 210 nM, respectively.
